E coli WT exp = growth inhibitors of wild-type E. coli, primary screen, strain BW25113, expanded library, OD600; growth inhibition, % at 100 µM; 98,000 compounds, 0.15% hits; OD600 absorbance; AID 710, 2007;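 active means growth inhibition above about 50% at one test dose, limit read from the data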;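 further: growth measured after 20 h incubation at 37 °C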
PostGolgi yeast = phenotypic screen on post-Golgi transport, primary screen; post-Golgi transport phenotypic cell assay; 98,000 compounds, 0.9% hits; inhibition, % at 10 µM;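 further: yeast cells grown in 1536-well plates; yeast grown about 18 h at 30C before absorbance read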
D1 mod = D1 CRE-luciferase signal change, two-sided – cell-based, HEK293 D1, dopamine EC30, D1 allosteric modulator project, primary screen. D(1A) dopamine receptor (Homo sapiens), P21728. AID 641, 2007. dopamine EC30 potentiation; actives deviate in either direction. 58,000 compounds, 5.9% hits. B-score at 10 µM;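 active means luminescence count or its row- and column-corrected plate score outside the 99.7% band of the plate's sample wells, on either side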
Target sequence (P21728 whole entry, looked up): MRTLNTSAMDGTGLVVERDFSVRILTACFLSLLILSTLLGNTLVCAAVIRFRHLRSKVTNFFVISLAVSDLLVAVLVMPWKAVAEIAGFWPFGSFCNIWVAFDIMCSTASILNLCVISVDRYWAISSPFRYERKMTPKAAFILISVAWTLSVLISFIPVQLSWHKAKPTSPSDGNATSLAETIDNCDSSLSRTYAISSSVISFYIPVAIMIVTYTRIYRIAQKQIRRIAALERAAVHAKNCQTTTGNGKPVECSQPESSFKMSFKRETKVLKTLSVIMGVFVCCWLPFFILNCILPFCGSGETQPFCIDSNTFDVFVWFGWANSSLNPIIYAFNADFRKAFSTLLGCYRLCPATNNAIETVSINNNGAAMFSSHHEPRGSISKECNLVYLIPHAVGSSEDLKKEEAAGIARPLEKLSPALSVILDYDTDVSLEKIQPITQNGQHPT
tolC growth inh = growth inhibitors of E. coli tolC mutant, primary screen, strain BW25113 ΔtolC::kan, 384-well; growth inhibition, % at 10 µM (by protocol); AID 573, 2007; 65,000 compounds, 2.2% hits; OD615;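 active means growth inhibition at or above a cutoff equal to the mean over every tested compound plus 3 SD, cut at about 60% in these data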;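 further: growth measured after 20 h incubation at 37 °C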
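Assay system: tolC-deleted E. coli BW25113. Medium: kanamycin-containing LB broth (50 µg/mL). Dosing: 10 µM final, single dose. Timing: bacterial growth with compound for 20 h at 37 °C. Detection: A615 absorbance measurement. Read-out basis: growth inhibition in percent.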
DAT uptake mod = changed hDAT dopamine uptake under cocaine IC80, either direction, primary screen, cocaine antagonist project, cell-based, LLC-PK1 hDAT, [14C]-dopamine uptake, MLSMR; B-score at 10 µM; AID 449768, 2010; LLC-PK1 hDAT cells, [14C]-dopamine uptake with cocaine IC80; actives deviate in either direction; 110,000 compounds, 1.3% hits; Sodium-dependent dopamine transporter (Homo sapiens), Q01959;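 active means Z score or B-score, a plate-position-corrected score, falls beyond the plate's 99.7% confidence bounds, in either direction; inactive means both scores lie inside the 99.7% bounds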;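 further: scored against the spread of the other compound wells on the same plate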
PostGolgi ctrl = growth inhibition of yeast control strain, primary screen, counter-screen for post-Golgi transport modulator project. 98,000 compounds, 5% hits. AID 738, 2007. inhibition, % at 10 µM. efflux-deficient yeast background strain, growth absorbance A615, 16 h
D1 PAM confirm = D1 receptor positive allosteric modulators, retest, confirmation, cell-based, HEK293 D1, CRE-luciferase, duplicate. shares compounds with D1 mod. dopamine EC30 potentiation; active compounds read high. luminescence at 10 µM. 2,200 compounds, 88% hits;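 active means luminescence in either of two replicates above the same-plate mean plus 3 SD of the low-dose dopamine control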
D1 no dopamine = D1 receptor agonism without dopamine, confirmation, mechanism study for D1 allosteric modulator project, cell-based, HEK293 D1, CRE-luciferase, secondary assay 1 | luminescence, no dopamine; active compounds read high | luminescence at 10 µM | shares compounds with D1 mod | 1,900 compounds, 0.8% hits; in the data active means luminescence above about 3900
Isoprot counter = isoproterenol response counter-screen activity for D1 modulators; shares compounds with D1 mod; HEK293 D1 CRE-luciferase, isoproterenol EC30 counter-screen; calls only at 10 µM; 2,200 compounds, 63% hits;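 active means luminescence in either replicate above plate mean of wells with a partly effective reference agonist dose plus 3 SD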;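 further: isoproterenol raises cAMP through native beta-adrenoceptor Gs so signal bypasses D1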
Numbers without * were called inactive; i = inactive; . = no result given; + = active, no number. Compounds with a hit are over-represented: about 9.3% of the library has one in this group of screens. Unless noted, no stated cut-off is given here; in the data, active means inhibition above about 30%; inactive means the rest.

SMILES	E coli WT exp	PostGolgi yeast	D1 mod	tolC growth inh	DAT uptake mod	PostGolgi ctrl	D1 PAM confirm	D1 no dopamine	Isoprot counter
CCOc1ccc(Br)cc1-c1noc(-c2cccs2)n1	-14	-5	6.7*	15	-0.3	12	22604*	1692	+
O=c1cc(CN2CCC3(CC2)OCCO3)c2c(ccc3ccccc32)o1	1	-5	5.4*	24	-0.96	9	13160*	1728	+
CC(=O)OCC(=O)NCC(=O)c1c[nH]c2ccccc12	.	.	.	.	0.0038	.	.	.	.
CC(=O)NCCn1c(SCc2ccccc2F)nc2ccccc2c1=O	-4	0	9.1*	21	0.76	5	8204*	1528	+
COc1ccc(CCNC(=O)c2c(O)c3c([nH]c2=O)CCCC3)cc1	-13	3	1.8	-1	-1.2	0	.	.	.
CCCCNC(=O)c1cn(-c2ccc(OCC)cc2)c(=O)c2cc(OC)c(OC)cc12	-1	0	.	.	0.78	11	.	.	.
COC(=O)c1ccc(COc2ccccc2/C=N/NS(=O)(=O)c2ccccc2)cc1	-8	1	.	.	0.97	25	.	.	.
C=CCNc1nc(N2CCCCC2)c(C#N)c2c1CN(Cc1ccccc1)CC2	-9	3	.	10	0.15	18	.	.	.
CCc1cc2cc(C(=O)N3CCN(c4ccccc4)CC3)sc2s1	-13	-2	.	.	-0.09	4	.	.	.
CSC1=NCCN1C(=O)Cc1cccs1	-10	-3	9.8*	-11	-0.9	3	7652*	1576	i
O=C(/C=C/c1ccccc1)NC(NC(=S)Nc1cc(Cl)ccc1Cl)C(Cl)(Cl)Cl (stereo not drawn)	-1	-9	.	.	-0.44	-1	.	.	.
O=C1CCCC(O)=C1C(C#Cc1ccccc1)C1=C(O)CCCC1=O	0	1	3.6*	-4	1.2	10	6888	1524	i
N#Cc1c(N)nc(-c2ccccc2)nc1-c1ccccc1	-7	-3	18*	-11	-0.16	10	18844*	1712	i
Cc1cccc(NC2=C(Cl)C(=O)OC2NC(=O)c2ccccc2)c1 (stereo not drawn)	-2	-3	.	.	-0.49	2	.	.	.
CCCn1c2c(c(O)c(C(=O)NC)c1=O)CCCC2	7	-7	4.6*	21	-0.33	7	9448*	1536	i
COc1ccc(C2CC(=O)c3cnc(NC(=O)c4ccccc4OC)nc3C2)c(OC)c1 (stereo not drawn)	-12	0	6.5*	16	1.5	21	15748*	1700	+
COc1cccc(/C=N/n2nnc3c(cnn3-c3ccccc3)c2=O)c1	4	-7	.	.	.	11	.	.	.
CCOc1ccc(-c2nc(CSCC(=O)N3CCN(C(=O)c4ccco4)CC3)c(C)o2)cc1	2	-1	3.6*	1	0.75	1	5924	1480	+
O=c1c(-c2ccc(O)cc2)coc2cc(O)cc(O)c12	.	.	.	.	2.6	.	.	.	.
Cc1cc(NC(=O)c2c(F)cccc2Cl)n(-c2nc3ccccc3[nH]2)n1	2	-2	.	.	1.4	17	.	.	.
O=C(NCCc1ccccc1)c1cnn2c(C(F)F)cc(C3CC3)nc12	3	18	5.1*	50	0.24	39*	12520*	1540	+

Source: PubChem BioAssay (several laboratories)
